Experimental data as given in BindingDB's records for doi:10.1021/jm100027p (Emory University, 2010).

Tests used:
[1] = biological target: Glutamate receptor ionotropic, NMDA 1/2A (Rattus norvegicus, UniProt Q00959+P35439); assay: Antagonist activity at rat recombinant NR1-NR2A receptor expressed in Xenopus oocytes at holding potential of -40mV by two-electrode voltage-clamp electrophysiology
Procedure, shortened: (§1)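 Oocytes expressing rat NR1-1a with NR2A, NR2B, NR2C or NR2D, clamped at −40 mV in Ba2+/HEPES recording solution pH 7.4, 23°C. Current evoked by 100 μM glutamate plus 30 μM glycine. Final DMSO 0.05-0.5%, 5-7 inhibitor concentrations, ≥4 oocytes each. IC50 from Hill fit of normalized mean composite data. […] Some NR2A oocytes given BAPTA-AM or K-BAPTA.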

[2] = biological target: Glutamate receptor ionotropic, NMDA 1/2C (Rattus norvegicus, UniProt Q00961+P35439); assay: Antagonist activity at rat recombinant NR1-NR2C receptor expressed in Xenopus oocytes at holding potential of -40mV by two-electrode voltage-clamp electrophysiology; procedure, shortened: as §1
[3] = biological target: Glutamate receptor ionotropic, NMDA 1/2B (Rattus norvegicus, UniProt Q00960+P35439); assay: Antagonist activity at rat recombinant NR1-NR2B receptor expressed in Xenopus oocytes at holding potential of -40mV by two-electrode voltage-clamp electrophysiology
Procedure, shortened: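 Oocytes expressed rat NR1-1a/NR2B and were held at −40 mV, 23°C, pH 7.4 HEPES-buffered saline. Currents were activated by 100 μM glutamate plus 30 μM glycine. 5-7 inhibitor concentrations were tested, ≥4 oocytes each, normalized to control. IC50 came from Hill fits, minimum fixed at 0 unless indicated. Responses >75% of control at 100 μM were reported as >300 μM.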

[4] = biological target: Glutamate receptor 1 (Rattus norvegicus, UniProt P19490); assay: Antagonist activity at rat recombinant GLuR1 expressed in Xenopus oocytes assessed as inhibition of glutamate-induced current by two-electrode voltage-clamp electrophysiology
Procedure, shortened: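 Two-electrode voltage clamp at −40 mV on Xenopus oocytes expressing rat GluR1, perfused with 90 NaCl, 1.0 KCl, 0.5 BaCl2, 0.005 EDTA, 10 HEPES (mM), pH 7.4, 23°C; activated by 100 μM glutamate. From 20 mM DMSO stocks, 5-7 concentrations, ≥4 oocytes each. Hill fit to mean composite curves normalized to control, minimum usually fixed at 0. Response >75% at 100 μM reported as >300 μM.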

Sequence of Glutamate receptor ionotropic, NMDA 1/2C (Q00961 whole entry, other chains not shown): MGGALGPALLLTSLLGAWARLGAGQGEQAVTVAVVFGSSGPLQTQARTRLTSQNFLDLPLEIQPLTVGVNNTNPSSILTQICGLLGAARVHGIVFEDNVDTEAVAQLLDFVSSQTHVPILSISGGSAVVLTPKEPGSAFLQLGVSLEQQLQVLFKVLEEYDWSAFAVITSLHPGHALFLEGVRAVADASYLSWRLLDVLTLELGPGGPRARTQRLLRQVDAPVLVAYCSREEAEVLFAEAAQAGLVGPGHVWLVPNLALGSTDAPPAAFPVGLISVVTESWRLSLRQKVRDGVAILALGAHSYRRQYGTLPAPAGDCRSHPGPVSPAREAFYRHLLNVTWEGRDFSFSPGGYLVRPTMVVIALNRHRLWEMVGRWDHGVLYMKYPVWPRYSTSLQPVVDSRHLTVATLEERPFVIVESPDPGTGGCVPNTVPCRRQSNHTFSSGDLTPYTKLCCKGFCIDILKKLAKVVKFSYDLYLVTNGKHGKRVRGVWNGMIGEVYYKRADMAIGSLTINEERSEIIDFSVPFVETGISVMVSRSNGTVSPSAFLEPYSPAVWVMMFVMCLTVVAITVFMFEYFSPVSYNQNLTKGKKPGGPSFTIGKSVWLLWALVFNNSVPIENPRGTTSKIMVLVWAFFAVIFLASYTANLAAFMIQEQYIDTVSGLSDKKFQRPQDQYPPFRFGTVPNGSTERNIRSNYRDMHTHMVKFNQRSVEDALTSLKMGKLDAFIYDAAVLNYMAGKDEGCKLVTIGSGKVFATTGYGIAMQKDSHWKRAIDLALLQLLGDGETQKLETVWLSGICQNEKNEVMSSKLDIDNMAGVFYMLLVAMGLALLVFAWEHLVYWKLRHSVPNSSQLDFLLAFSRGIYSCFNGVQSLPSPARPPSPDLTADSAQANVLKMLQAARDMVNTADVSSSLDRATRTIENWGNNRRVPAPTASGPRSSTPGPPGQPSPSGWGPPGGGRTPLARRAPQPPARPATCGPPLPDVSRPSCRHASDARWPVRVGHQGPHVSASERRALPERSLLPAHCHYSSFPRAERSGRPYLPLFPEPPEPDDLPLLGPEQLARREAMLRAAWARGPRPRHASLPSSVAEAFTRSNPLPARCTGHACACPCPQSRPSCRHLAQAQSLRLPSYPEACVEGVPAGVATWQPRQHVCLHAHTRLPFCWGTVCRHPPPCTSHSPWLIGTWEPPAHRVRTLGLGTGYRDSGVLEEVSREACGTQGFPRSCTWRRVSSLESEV
Sequence of Glutamate receptor 1 (P19490 whole entry, the tested form may be a part): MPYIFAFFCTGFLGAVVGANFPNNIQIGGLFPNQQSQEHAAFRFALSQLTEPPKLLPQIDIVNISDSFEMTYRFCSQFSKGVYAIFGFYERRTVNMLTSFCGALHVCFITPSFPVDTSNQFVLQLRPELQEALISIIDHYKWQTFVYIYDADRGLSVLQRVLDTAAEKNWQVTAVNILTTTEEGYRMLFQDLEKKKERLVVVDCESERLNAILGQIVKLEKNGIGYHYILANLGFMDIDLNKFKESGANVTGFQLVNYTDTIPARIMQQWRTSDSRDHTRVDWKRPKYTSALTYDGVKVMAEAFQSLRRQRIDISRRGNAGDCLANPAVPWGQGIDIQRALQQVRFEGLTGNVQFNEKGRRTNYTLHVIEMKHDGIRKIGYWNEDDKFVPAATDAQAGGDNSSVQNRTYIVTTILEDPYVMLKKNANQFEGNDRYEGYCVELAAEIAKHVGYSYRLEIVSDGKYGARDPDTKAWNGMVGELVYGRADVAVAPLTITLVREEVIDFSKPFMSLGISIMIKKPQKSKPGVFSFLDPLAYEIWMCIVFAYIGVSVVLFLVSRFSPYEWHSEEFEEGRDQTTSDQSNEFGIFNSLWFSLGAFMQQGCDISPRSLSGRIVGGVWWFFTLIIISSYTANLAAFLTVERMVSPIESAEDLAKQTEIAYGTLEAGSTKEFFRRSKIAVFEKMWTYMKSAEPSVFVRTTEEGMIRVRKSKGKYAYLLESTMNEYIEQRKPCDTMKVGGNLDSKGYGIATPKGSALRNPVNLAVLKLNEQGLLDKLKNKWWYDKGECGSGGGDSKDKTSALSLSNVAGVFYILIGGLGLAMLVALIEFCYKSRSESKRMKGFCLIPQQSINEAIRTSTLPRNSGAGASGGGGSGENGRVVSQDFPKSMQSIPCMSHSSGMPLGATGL
Sequence of Glutamate receptor ionotropic, NMDA 1/2B (Q00960 whole entry, other chains not shown): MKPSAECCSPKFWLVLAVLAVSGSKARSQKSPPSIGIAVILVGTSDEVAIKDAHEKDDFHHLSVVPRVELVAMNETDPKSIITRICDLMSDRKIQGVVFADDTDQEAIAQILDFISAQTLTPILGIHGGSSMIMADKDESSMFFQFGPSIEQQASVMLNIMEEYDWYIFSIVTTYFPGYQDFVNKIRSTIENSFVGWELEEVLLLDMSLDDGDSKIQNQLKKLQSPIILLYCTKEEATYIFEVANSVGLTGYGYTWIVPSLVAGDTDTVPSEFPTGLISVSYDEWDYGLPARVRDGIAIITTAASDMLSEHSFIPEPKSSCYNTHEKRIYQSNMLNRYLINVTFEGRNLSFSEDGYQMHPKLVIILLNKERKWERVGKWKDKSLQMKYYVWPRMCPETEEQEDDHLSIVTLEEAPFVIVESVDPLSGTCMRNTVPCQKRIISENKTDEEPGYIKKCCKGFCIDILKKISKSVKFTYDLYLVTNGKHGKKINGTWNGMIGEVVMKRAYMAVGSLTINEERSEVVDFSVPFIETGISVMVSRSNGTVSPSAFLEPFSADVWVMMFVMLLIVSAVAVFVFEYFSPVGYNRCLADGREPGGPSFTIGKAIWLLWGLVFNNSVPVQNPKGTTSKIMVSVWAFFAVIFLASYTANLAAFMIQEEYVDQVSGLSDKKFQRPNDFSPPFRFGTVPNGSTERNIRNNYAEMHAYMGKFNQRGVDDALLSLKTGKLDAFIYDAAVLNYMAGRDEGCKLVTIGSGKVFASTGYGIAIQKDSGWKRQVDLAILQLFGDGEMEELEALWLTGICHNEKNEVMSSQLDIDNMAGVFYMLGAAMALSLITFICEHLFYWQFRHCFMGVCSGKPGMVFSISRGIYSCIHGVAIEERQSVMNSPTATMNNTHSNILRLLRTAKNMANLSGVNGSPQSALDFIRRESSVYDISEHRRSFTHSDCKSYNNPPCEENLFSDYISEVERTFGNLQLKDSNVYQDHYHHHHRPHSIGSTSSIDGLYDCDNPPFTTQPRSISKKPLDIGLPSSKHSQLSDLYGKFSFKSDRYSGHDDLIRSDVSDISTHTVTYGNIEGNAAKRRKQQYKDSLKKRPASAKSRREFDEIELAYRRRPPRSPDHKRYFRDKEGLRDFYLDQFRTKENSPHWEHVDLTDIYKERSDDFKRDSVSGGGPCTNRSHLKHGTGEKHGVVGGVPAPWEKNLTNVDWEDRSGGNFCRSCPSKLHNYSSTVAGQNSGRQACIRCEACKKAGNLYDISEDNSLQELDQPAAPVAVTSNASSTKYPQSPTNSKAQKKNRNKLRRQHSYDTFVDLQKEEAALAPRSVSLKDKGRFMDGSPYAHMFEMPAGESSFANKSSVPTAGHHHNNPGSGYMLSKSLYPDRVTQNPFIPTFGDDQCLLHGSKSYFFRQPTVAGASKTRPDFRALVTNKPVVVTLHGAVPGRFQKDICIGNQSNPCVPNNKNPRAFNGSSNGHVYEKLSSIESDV
Sequence of Glutamate receptor ionotropic, NMDA 1/2A (Q00959 whole entry, other chains not shown): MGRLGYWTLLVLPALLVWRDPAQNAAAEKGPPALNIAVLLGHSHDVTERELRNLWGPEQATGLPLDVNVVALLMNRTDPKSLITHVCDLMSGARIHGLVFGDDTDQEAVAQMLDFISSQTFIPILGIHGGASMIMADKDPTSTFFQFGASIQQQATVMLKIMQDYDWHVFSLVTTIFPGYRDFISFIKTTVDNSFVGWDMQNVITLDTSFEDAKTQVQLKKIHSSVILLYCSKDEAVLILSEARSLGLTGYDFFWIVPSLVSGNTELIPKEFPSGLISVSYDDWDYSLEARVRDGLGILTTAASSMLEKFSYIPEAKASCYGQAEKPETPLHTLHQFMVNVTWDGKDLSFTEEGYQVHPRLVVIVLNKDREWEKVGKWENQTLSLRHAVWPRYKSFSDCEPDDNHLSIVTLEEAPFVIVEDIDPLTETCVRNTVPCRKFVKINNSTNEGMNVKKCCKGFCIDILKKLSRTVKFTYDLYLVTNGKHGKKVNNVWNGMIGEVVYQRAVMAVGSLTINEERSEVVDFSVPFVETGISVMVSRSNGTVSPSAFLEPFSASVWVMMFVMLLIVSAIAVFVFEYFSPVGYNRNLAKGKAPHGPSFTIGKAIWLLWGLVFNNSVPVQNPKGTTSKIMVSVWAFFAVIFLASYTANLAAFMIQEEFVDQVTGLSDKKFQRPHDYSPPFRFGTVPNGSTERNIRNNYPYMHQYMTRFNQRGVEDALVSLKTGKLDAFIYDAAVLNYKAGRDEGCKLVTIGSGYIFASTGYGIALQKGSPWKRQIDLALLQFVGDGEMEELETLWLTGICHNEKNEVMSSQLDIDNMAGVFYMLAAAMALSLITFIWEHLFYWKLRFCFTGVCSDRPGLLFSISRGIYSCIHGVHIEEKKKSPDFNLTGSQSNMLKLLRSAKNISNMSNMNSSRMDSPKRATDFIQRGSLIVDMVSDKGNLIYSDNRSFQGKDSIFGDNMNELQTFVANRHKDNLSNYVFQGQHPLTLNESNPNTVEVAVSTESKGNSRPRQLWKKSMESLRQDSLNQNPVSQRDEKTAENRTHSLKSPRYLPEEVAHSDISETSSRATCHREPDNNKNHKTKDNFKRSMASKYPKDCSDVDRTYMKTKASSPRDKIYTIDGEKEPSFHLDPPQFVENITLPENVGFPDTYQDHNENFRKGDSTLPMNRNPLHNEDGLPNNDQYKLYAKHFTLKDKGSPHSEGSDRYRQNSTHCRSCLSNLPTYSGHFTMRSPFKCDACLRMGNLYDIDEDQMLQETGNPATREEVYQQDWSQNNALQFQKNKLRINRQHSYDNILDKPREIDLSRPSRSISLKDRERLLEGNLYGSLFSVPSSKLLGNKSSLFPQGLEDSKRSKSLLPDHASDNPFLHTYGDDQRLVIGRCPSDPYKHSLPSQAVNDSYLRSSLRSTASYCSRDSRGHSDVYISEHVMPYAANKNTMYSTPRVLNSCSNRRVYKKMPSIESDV

IC50 [1]: 16 µM | IC50 [2]: 2 µM | IC50 [3]: 13 µM | IC50 [4]: 7 µM
SMILES: O=C(O)c1ccc(-n2c(/C=C/c3cccc([N+](=O)[O-])c3)nc3ccc(Cl)cc3c2=O)cc1 [(E)-4-(6-Chloro-2-(3-nitrostyryl)-4-oxoquinazolin-3(4H)-yl)-benzoic Acid]
